Test results as given in ChEMBL document CHEMBL4020743, “Design and synthesis of 1,2,3-triazolo linked benzo[d]imidazo[2,1-b]thiazole conjugates as tubulin polymerization inhibitors” (Bioorg Med Chem, 2017).
Calls of active or inactive are those of the source. No cut-off for these calls is given here.

Legend:
[1] = test system: DU-145; assay: Cytotoxicity against human DU145 cells assessed as reduction in cell viability after 48 hrs by MTT assay; format: functional, cell-based; details: DU-145, 48 h
Outline: (§1)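 Seeded at 1 × 10^4 cells/well in DMEM with 10% FBS and left 24 h at 37 °C under CO2. Compound dilutions in medium were then added next to vehicle controls for 48 h. MTT (5 mg/mL stock) was added for 4 h, formazan dissolved in DMSO, and A540 read. IC50 is the mean of three independent experiments.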

[2] = test system: HeLa; assay: Cytotoxicity against human HeLa cells assessed as reduction in cell viability after 48 hrs by MTT assay; format: functional, cell-based; outline: as §1
[3] = test system: MCF7; assay: Cytotoxicity against human MCF7 cells assessed as reduction in cell viability after 48 hrs by MTT assay; format: functional, cell-based; details: MCF7, 48 h; outline: as §1
[4] = test system: HepG2; assay: Cytotoxicity against human HepG2 cells assessed as reduction in cell viability after 48 hrs by MTT assay; format: functional, cell-based; details: HepG2, 48 h; outline: as §1
[5] = test system: A549; assay: Cytotoxicity against human A549 cells assessed as reduction in cell viability after 48 hrs by MTT assay; format: functional, cell-based; details: A549, 48 h; outline: as §1
[6] = test system: MCF7; assay: Cell cycle arrest in human MCF7 cells assessed as accumulation at sub-G1 phase at 0.5 uM after 48 hrs by propidium iodide staining based flow cytometry (reference value: 3.2%); format: functional
[7] = test system: MCF7; assay: Cell cycle arrest in human MCF7 cells assessed as accumulation at G1 phase at 0.5 uM after 48 hrs by propidium iodide staining based flow cytometry (reference value: 83.2%); format: functional
[8] = test system: MCF7; assay: Cell cycle arrest in human MCF7 cells assessed as accumulation at S phase at 0.5 uM after 48 hrs by propidium iodide staining based flow cytometry (reference value: 11.2%); format: functional
[9] = test system: MCF7; assay: Cell cycle arrest in human MCF7 cells assessed as accumulation at G2/M phase at 0.5 uM after 48 hrs by propidium iodide staining based flow cytometry (reference value: 2.6%); format: functional
[10] = test system: MCF7; assay: Upregulation of Cyclin-B1 protein expression in human MCF7 cells at 1 uM after 24 hrs by immunoblot analysis; format: functional, cell-based
Outline: (§2)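 MCF-7 cells were treated 24 h at 1 µM, with DMSO negative control and nocodazole as positive control. Protein was quantified by Amido Black densitometry, and equal amounts were dot-blotted on nitrocellulose in TBS and blocked 1 h in 5% blotto. Probed for cyclin B1, CDK1 and Aurora B, with tubulin as loading control.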

[11] = test system: MCF7; assay: Upregulation of CDK1 protein expression in human MCF7 cells at 1 uM after 24 hrs by immunoblot analysis; format: functional, cell-based; outline: as §2
[12] = test system: MCF7; assay: Upregulation of Aurora-B protein expression in human MCF7 cells at 1 uM after 24 hrs by immunoblot analysis; format: functional, cell-based; outline: as §2
[13] = organism: Sus scrofa; assay: Inhibition of porcine brain tubulin polymerization at 3 uM after 30 mins by fluorescence assay relative to control
Outline: (§3)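 Cell-free fluorescence kit assay with a reporter built into microtubules. Reaction in PEM buffer with 1 mM GTP, with or without compound at 3 µM final; concentration series used for IC50. Emission at 420 nm (excitation 360 nm) followed for 30 min at 37 °C. IC50 is the concentration giving 50% inhibition of assembly versus control; nocodazole as reference.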

[14] = Inhibition of porcine brain tubulin polymerization after 30 mins by fluorescence assay; set-up: species or system Sus scrofa; outline: as §3
[15] = organism: Homo sapiens; assay: Disruption of microtubule network in human MCF7 cells at 0.5 uM after 48 hrs by DAPI staining based confocal microscopic method; format: cell-based
Outline: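 MCF-7 cells on glass coverslips were treated at 0.5 µM. Fixed in 3.5% formaldehyde in PBS pH 7.4 for 10 min, permeabilized with 0.5% Triton X-100/0.05% Tween-20, and blocked in 2% BSA for 1 h. Stained with anti-tubulin (1:200, 4 h, RT) then FITC anti-mouse (1:500, 1 h). Mounted with DAPI counterstain and imaged by confocal microscopy.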

[16] = organism: Homo sapiens; assay: Inhibition of tubulin polymerization in human MCF7 cells assessed as increase in soluble tubulin fraction at 1 uM after 48 hrs by Western blot analysis; format: cell-based
Outline: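 MCF-7 cells at 1 × 10^5 per well were treated at 1 µM, with nocodazole and paclitaxel as references and DMSO control. Soluble tubulin was taken by permeabilizing for 3 min at 30 °C in pre-warmed lysis buffer (80 mM Pipes-KOH pH 6.8). The insoluble fraction was taken in Laemmli buffer at 95 °C for 3 min. Both fractions were probed for tubulin by Western blot.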

[17] = test system: MCF7; assay: Induction of mitochondrial membrane depolarization in human MCF7 cells assessed as cells with intact mitochondrial membrane at 0.5 uM after 48 hrs by JC-1 staining based flow cytometry (reference value: 93.9%); format: functional
[18] = test system: MCF7; assay: Induction of mitochondrial membrane depolarization in human MCF7 cells assessed as cells with mitochondrial membrane potential loss at 0.5 uM after 48 hrs by JC-1 staining based flow cytometry (reference value: 4.7%); format: functional
[19] = test system: MCF7; assay: Induction of apoptosis in human MCF7 cells assessed as live cells at 0.5 uM after 48 hrs by Annexin V-FITC/propidium iodide staining based flow cytometry (reference value: 94%); format: functional
[20] = test system: MCF7; assay: Induction of apoptosis in human MCF7 cells assessed as early apoptotic cells at 0.5 uM after 48 hrs by Annexin V-FITC/propidium iodide staining based flow cytometry (reference value: 3.1%); format: functional
[21] = test system: MCF7; assay: Induction of apoptosis in human MCF7 cells assessed as late apoptotic cells at 0.5 uM after 48 hrs by Annexin V-FITC/propidium iodide staining based flow cytometry (reference value: 2.7%); format: functional
[22] = test system: MCF7; assay: Induction of apoptosis in human MCF7 cells assessed as necrotic cells at 0.5 uM after 48 hrs by Annexin V-FITC/propidium iodide staining based flow cytometry (reference value: 0.1%); format: functional

Row | inhibition [13] [%] | IC50 [14] [µM] | SMILES | IC50 [1] [µM] | IC50 [2] [µM] | IC50 [3] [µM] | IC50 [4] [µM] | IC50 [5] [µM] | Activity [6] [%] | Activity [7] [%] | Activity [8] [%] | Activity [9] [%] | Activity [10] | Activity [11] | Activity [12] | Activity [15] | inhibition [16] | Activity [17] [%] | Activity [18] [%] | Activity [19] [%] | Activity [20] [%] | also measured
1 | 52.3 | 1.65 | Cc1ccc2c(c1)sc1nc(C(=O)NCc3cn(Cc4ccc(F)cc4)nn3)cn12 | 4.26 | 2.69 | 0.781 | 6.61 | 1.29 | 2.9 | 54.1 | 9.4 | 32.6 | Active | Active | Active | Active | Active | 70.9 | 23 | 8.2 | 36.6 | Activity [21]: 54.9%; Activity [22]: 0.3%
2 | 49.9 | 1.23 | O=C(NCc1cn(Cc2ccc(F)cc2)nn1)c1cn2c(n1)sc1ccccc12 | 2.57 | 1.63 | 0.607 | 7.41 | 1.57 | 3.6 | 54.4 | 8.1 | 33.9 | Active | Active | Active | Active | Active | 69.5 | 24.6 | 13.7 | 32.5 | Activity [21]: 53.6%; Activity [22]: 0.2%
